Laboratory results: ChEMBL document CHEMBL4043300, “2 H-1,2,3-Triazole-Based Dipeptidyl Nitriles: Potent, Selective, and Trypanocidal Rhodesain Inhibitors by Structure-Based Design” (J Med Chem, 2018)
≈ marks a conversion by molar mass, not a printed value.

Assays:
Procathepsin L = Procathepsin L (Homo sapiens, UniProt P07711); assay: Inhibition of human CatL using Cbz-Phe-Arg-AMC as substrate measured over 30 mins by fluorimetric method
Outline: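 Human cathepsin L in a fluorimetric assay in 50 mM Tris pH 6.5, 5 mM EDTA, 200 mM NaCl, 0.005% Brij35 at 25 °C. Ki was calculated from IC50 by Cheng-Prusoff. Value is the average of two measurements, each in duplicate.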

[1] = tested on: Trypanosoma brucei rhodesiense; assay: Antitrypanosomal activity against bloodstream form of Trypanosoma brucei rhodesiense STIB 900 infected in NMRI mouse assessed as reduction of parasitemia at 50 mg/kg, po administered for 3 consecutive days starting 1 day post infection measured at 24 hrs post last dose relative to control; type: functional; set-up: scale not given: the % may be the effect or the level left
Outline: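 Female mice infected with STIB900 were dosed orally at 50 mg/kg/day on three consecutive days, starting 1 day post-infection. Compound was in 100% DMSO diluted 10-fold in distilled water, given at 0.1 mL/10 g. Tail-blood parasitaemia was measured 24 h after the last dose versus 4 untreated infected controls. Values are means of 2 mice.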

[2] = tested on: Trypanosoma brucei rhodesiense; assay: Antitrypanosomal activity against bloodstream form of Trypanosoma brucei rhodesiense STIB 900 assessed as parasite growth inhibition after 72 hrs by Alamar blue assay; type: functional; conditions: STIB 900, 72 h
Outline: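 Standard 72 h growth-inhibition assay with STIB 900 bloodstream trypomastigotes and Alamar Blue read-out. Value is the mean of at least 2 measurements.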

[3] = Selectivity index, ratio of IC50 for rat L6 cells to IC50 for bloodstream form of Trypanosoma brucei rhodesiense STIB 900; type: toxicity; conditions: read-out: Ratio IC50
Outline: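 Ratio of L-6 rat skeletal myoblast IC50 to T. b. rhodesiense STIB 900 bloodstream trypomastigote IC50, both from Alamar Blue growth-inhibition assays. Each IC50 is the mean of at least 2 measurements.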

[4] = Selectivity index, ratio of Ki for human CatL to Ki for Trypanosoma brucei rhodesiense rhodesain
Outline: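 Ki(hCatL)/Ki(RD). Fluorimetric assays at 25 °C: RD in 50 mM sodium acetate pH 5.5; hCatL in 50 mM Tris pH 6.5; both buffers with 5 mM EDTA, 200 mM NaCl, 0.005% Brij35. Ki derived from IC50 by Cheng-Prusoff. Each value is the mean of two measurements, each done in duplicate.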

L6 = assay: Cytotoxicity against rat L6 cells after 72 hrs by Alamar blue assay; type: cell-based; conditions: L6, 72 h
Outline: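 Rat skeletal myoblast L6 cells in an Alamar Blue growth-inhibition assay. Value is the mean of at least 2 measurements.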

Rhodesain = Rhodesain (Trypanosoma brucei rhodesiense, UniProt Q95PM0); assay: Inhibition of Trypanosoma brucei rhodesiense rhodesain using Cbz-Phe-Arg-AMC as substrate by fluorimetric method
Outline: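 Fluorescence-based assay run at 25 °C in 50 mM sodium acetate pH 5.5 with 5 mM EDTA, 200 mM NaCl and 0.005% Brij35. IC50 values were converted to Ki with the Cheng-Prusoff equation. Values are the average of two measurements, each done in duplicate.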

[5] = Solubility of the compound at pH 6.5 by LYSA; type: physicochemical; conditions: buffer
Outline: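 Lyophilization solubility assay at pH 6.5.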

[6] = tested on: Trypanosoma brucei rhodesiense; assay: Antitrypanosomal activity against bloodstream form of Trypanosoma brucei rhodesiense STIB 900 assessed as parasite growth inhibition after 24 hrs by Alamar blue assay; type: functional; conditions: STIB 900, 24 h
Outline: (§1)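 Bloodstream STIB 900 trypomastigotes, 1x10⁴ per well, exposed to eleven 3-fold serial dilutions at 37 °C/5% CO₂ for the stated pulse time. Parasites were then pelleted and washed four times, and an aliquot was regrown 72 h drug-free in triplicate plates. Resazurin was added for 2–4 h, fluorescence read at ex 536/em 588 nm, and IC50 taken by linear regression of sigmoidal curves. Melarsoprol served as control.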

[7] = tested on: Trypanosoma brucei rhodesiense; assay: Antitrypanosomal activity against bloodstream form of Trypanosoma brucei rhodesiense STIB 900 assessed as parasite growth inhibition after 6 hrs by Alamar blue assay; type: functional; conditions: STIB 900, 6 h; outline: as §1
[8] = tested on: Trypanosoma brucei rhodesiense; assay: Antitrypanosomal activity against bloodstream form of Trypanosoma brucei rhodesiense STIB 900 assessed as parasite growth inhibition after 48 hrs by Alamar blue assay; type: functional; conditions: STIB 900, 48 h; outline: as §1
[9] = tested on: Trypanosoma brucei rhodesiense; assay: Antitrypanosomal activity against bloodstream form of Trypanosoma brucei rhodesiense STIB 900 assessed as parasite growth inhibition after 16 hrs by Alamar blue assay; type: functional; conditions: STIB 900, 16 h; outline: as §1
[10] = tested on: Trypanosoma brucei rhodesiense; assay: Antitrypanosomal activity against bloodstream form of Trypanosoma brucei rhodesiense STIB 900 assessed as parasite growth inhibition after 2 hrs by Alamar blue assay; type: functional; conditions: STIB 900, 2 h; outline: as §1
[11] = Octanol-water intrinsic distribution co-efficient, log D of the compound at 100 uM at pH 7.4 after 16 to 22 hrs by CAMDIS assay; type: physicochemical
Outline: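 Octanol/aqueous buffer (pH 7.4) intrinsic distribution coefficient measured in the CAMDIS carrier-mediated distribution system.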

Procathepsin L, sequence (P07711 whole entry): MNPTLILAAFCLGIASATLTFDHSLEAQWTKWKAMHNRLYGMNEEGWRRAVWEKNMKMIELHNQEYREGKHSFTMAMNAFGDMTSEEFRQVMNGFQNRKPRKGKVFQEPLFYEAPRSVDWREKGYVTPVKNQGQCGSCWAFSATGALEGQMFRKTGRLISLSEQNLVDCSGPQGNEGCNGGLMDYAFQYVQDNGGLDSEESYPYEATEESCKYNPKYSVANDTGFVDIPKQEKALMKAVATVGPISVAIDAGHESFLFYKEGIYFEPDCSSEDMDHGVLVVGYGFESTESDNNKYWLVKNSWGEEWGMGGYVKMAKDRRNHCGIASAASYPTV
Rhodesain, sequence (Q95PM0 whole entry): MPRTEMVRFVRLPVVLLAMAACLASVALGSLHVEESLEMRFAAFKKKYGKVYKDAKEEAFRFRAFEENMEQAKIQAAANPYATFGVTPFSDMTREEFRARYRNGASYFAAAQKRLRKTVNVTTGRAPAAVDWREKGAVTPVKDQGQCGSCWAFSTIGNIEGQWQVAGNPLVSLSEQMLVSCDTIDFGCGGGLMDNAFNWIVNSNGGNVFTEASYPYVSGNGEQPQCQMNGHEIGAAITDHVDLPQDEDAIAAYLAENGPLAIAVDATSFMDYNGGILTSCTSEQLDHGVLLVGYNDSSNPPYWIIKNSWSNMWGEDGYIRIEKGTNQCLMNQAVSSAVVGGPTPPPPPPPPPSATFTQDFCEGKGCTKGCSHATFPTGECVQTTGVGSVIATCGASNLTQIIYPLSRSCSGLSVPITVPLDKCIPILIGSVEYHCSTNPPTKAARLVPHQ

Row | SMILES | Ki (Procathepsin L) [nM] | Activity [1] [%] | IC50 [2] [nM] | selectivity ratio [3] | Ratio Ki [4] | IC50 (L6) [nM] | Ki (Rhodesain) [nM] | solubility [5] [µg/mL] | IC50 [6] [nM] | IC50 [7] [nM] | IC50 [8] [nM] | IC50 [9] [nM] | IC50 [10] [nM] | logD at 100 µM [11]
1 | N#CC1(NC(=O)[C@H](Cc2ccc(Cl)c(Cl)c2)NC(=O)c2cnn(C3CC(F)(F)C3)n2)CC1 | 64 | 15.8 | 8 | 6840 | 3.6 | 54800 | 18 |  |  |  |  |  |  | 
2 | N#CC1(NC(=O)[C@H](Cc2ccccc2Cl)NC(=O)c2cnn(-c3ccc(F)cc3)n2)CC1 |  |  |  |  | 18 to 507 |  | 7.4 to 597 |  |  |  |  |  |  | 
3 | N#CC1(NC(=O)[C@H](Cc2ccc(OCC3CCC3)c(Cl)c2)NC(=O)c2cnn(-c3ccc(F)cc3)n2)CC1 | 314 |  | 27 | 281 | 20 | 7600 | 16 | < 0.3 |  |  |  |  |  | 
4 | Nc1nc(N)nc(Nc2ccc([As]3SCC(CO)S3)cc2)n1 (centres undefined) [MELARSOPROL] |  |  | 4 to 9 |  |  |  |  |  | 44 | 99 | 26 | 86 | > 180 | 
5 | CC(C)C[C@H](NC(=O)c1cnn(-c2ccc(F)cc2)n1)C(=O)NC1(C#N)CC1 |  |  | 2200 |  | 18 to 507 |  | 23 | 42 (≈ 109 µM) |  |  |  |  |  | 3.3
6 | N#CC1(NC(=O)[C@H](Cc2ccc(OC(F)(F)F)c(Cl)c2)NC(=O)c2cnn(-c3ccc(Cl)cc3)n2)CC1 | 467 |  | 22 | 377 | 47 | 8300 | 10 | < 0.3 |  |  |  |  |  | 
7 | N#CC1(NC(=O)[C@H](Cc2ccc(OCc3ccccc3)cc2)NC(=O)c2cnn(-c3ccc(F)cc3)n2)CC1 | 1470 |  | 19 |  | 87 | > 10000 | 17 | < 0.3 |  |  |  |  |  | 
8 | Cc1ccc(C(=O)Nc2ccc(S(=O)(=O)O)c3cc(S(=O)(=O)O)cc(S(=O)(=O)O)c23)cc1NC(=O)c1cccc(NC(=O)Nc2cccc(C(=O)Nc3cc(C(=O)Nc4ccc(S(=O)(=O)O)c5cc(S(=O)(=O)O)cc(S(=O)(=O)O)c45)ccc3C)c2)c1 [SURAMIN] |  |  | 46 |  |  |  |  |  |  |  |  |  |  | 
9 | N#CC1(NC(=O)[C@H](Cc2ccc(OC(F)(F)F)c(Cl)c2)NC(=O)c2cnn(-c3ccc(Br)cc3)n2)CC1 | 1080 |  | 28 | 271 | 43 | 7600 | 25 | < 0.3 |  |  |  |  |  | 
10 | N#CC1(NC(=O)[C@H](Cc2ccc(Cl)c(Cl)c2)NC(=O)c2cnn(C3COC3)n2)CC1 | 78 | 45.3 | 8 |  | 2.4 | > 100000 | 33 |  |  |  |  |  |  | 
11 | N#Cc1ccccc1C[C@H](NC(=O)c1cnn(-c2ccc(F)cc2)n1)C(=O)NC1(C#N)CC1 |  |  |  |  | 18 to 507 |  | 7.4 to 597 |  |  |  |  |  |  | 
12 | COCCOc1ccc(C[C@H](NC(=O)c2cnn(-c3ccc(F)cc3)n2)C(=O)NC2(C#N)CC2)cc1Cl | 181 to 314 |  | 27 to 190 |  | 18 to 507 |  | 9 to 16 |  |  |  |  |  |  | 
13 | N#CC1(NC(=O)[C@H](Cc2ccc(OCC3CC3)c(Cl)c2)NC(=O)c2cnn(-c3ccc(F)cc3)n2)CC1 | 181 to 314 |  | 27 to 190 |  | 18 to 507 |  | 9 to 16 |  |  |  |  |  |  | 
14 | N#CC1(NC(=O)[C@H](Cc2cccc(Cl)c2)NC(=O)c2cnn(-c3ccc(F)cc3)n2)CC1 |  |  |  |  | 18 to 507 |  | 7.4 to 597 |  |  |  |  |  |  | 
15 | N#Cc1ccc(C[C@H](NC(=O)c2cnn(-c3ccc(F)cc3)n2)C(=O)NC2(C#N)CC2)cc1Cl | 253 |  | 6 |  | 36 | > 10000 | 7 | < 0.3 |  |  |  |  |  | 3.63
16 | CSc1ccc(-n2ncc(C(=O)N[C@@H](Cc3ccc(OC(F)(F)F)c(Cl)c3)C(=O)NC3(C#N)CC3)n2)cc1 | 1120 |  | 67 |  | 59 | > 10000 | 19 | < 0.3 |  |  |  |  |  | 
